Shown are actives, neighbours in structure and some others; about 2.3% of the full set was active somewhere.
PAFAH1B3 FP inh – blocks human PAF acetylhydrolase 1B catalytic subunit 3. AID 492972. 0.28% of 340,000 active. Q15102. inhibition, % at 3.39 µM. recombinant PAFAH1B3, FP-rhodamine probe, fluorescence polarization;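 active = inhibition above the screen-wide average of all tested compounds plus 3 SD, cut at about 25% in these data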;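 note: 0% = enzyme with DMSO only and 100% = wells lacking PAFAH1B3 protein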
PAFAH2 FP inh – inhibitors of human PAFAH2; Q99487; 0.99% of 340,000 active; AID 492956; recombinant PAFAH2, FP-rhodamine activity probe, fluorescence polarization; inhibition, % at 3.39 µM;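 active = inhibition above the mean over all tested compounds plus 3 SD, cut at about 30% in these data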;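 note: inhibitors block probe labeling of enzyme so polarization drops; 0% = enzyme with DMSO and 100% = wells lacking PAFAH2 protein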
PAFAH1B2 FP inh – inhibitors of human PAFAH1B2; P68402; recombinant PAFAH1B2, FP-rhodamine activity probe, fluorescence polarization; inhibition, % at 3.39 µM; 1.2% of 340,000 active; AID 492953;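 active = inhibition above the mean of all tested compounds plus 3 SD, cut at about 24% in these data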;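 note: 0% = enzyme with DMSO and 100% = wells lacking PAFAH1B2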
Apaf1 inhib – inhibitors of human Apaf-1 apoptosome; 0.71% of 330,000 active; AID 489030; O14727; inhibition, % at 20 µM; reconstituted apoptosome caspase-3 activity, DEVD-Rh110 fluorescence; active = inhibition of at least 40% at 20 µM;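 note: plate controls were DMSO wells for no effect and DEVD-CHO caspase inhibitor wells for full effect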
Target sequence (O14727 whole entry, looked up): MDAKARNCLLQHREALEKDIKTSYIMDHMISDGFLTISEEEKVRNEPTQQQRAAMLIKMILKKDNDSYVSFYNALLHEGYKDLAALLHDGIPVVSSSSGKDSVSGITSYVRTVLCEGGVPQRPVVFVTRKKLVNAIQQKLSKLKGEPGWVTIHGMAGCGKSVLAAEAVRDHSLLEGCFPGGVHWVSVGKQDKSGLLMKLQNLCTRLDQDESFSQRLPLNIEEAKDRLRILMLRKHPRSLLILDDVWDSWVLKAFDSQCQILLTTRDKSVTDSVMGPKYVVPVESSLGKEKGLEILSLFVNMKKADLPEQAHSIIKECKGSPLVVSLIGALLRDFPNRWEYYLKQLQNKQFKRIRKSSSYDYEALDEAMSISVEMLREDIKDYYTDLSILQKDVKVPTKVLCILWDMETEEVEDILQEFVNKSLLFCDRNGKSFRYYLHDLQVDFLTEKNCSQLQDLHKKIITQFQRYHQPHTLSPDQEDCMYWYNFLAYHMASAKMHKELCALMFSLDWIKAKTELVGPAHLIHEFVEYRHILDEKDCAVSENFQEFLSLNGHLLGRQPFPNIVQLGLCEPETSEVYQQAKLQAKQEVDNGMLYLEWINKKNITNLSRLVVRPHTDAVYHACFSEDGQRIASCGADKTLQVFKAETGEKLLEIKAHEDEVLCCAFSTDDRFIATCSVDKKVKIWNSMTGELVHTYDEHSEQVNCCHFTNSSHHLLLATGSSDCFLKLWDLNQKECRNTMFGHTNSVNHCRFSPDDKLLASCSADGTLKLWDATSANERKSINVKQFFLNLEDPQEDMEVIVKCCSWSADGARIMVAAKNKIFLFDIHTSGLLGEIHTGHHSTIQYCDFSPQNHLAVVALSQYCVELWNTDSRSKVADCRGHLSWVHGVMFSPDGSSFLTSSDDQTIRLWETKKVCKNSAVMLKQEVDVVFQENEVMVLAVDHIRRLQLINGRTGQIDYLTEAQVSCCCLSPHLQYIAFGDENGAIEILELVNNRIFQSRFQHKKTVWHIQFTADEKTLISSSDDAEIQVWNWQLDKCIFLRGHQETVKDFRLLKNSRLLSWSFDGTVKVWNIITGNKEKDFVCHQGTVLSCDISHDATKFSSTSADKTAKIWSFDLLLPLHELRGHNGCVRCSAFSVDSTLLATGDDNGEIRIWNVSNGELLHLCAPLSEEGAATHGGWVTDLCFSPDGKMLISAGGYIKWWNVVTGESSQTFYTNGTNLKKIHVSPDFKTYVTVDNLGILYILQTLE
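Material: biochemical Apaf-1 apoptosome reconstitution. Medium: Hepes buffer, pH 7.5. Also added: cytochrome c activation, bis-DEVD rhodamine 110 substrate. Timing: 30 min compound preincubation, 50 min activation, room temperature. Measured by: rhodamine 110 fluorescence at Ex 480/Em 540 nm.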
TDP2 inh – TDP2 (human) inhibition, absorbance primary screen; O95551; recombinant TDP2, T5PNP hydrolysis, p-nitrophenol absorbance 415 nm; inhibition, % at 12.8 µM; 0.34% of 370,000 active;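 active = inhibition above the mean of all tested compounds plus 3 SD, set per campaign, cut at about 25% in these data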;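 note: 0% = DMSO with enzyme and 100% = buffer with substrate but no TDP2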
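System: recombinant human TDP2 / Amount: 120 nM TDP2 per well / Also added: 5 mM T5PNP chromogenic substrate / Doses: 12.8 µM single point, 1% DMSO / Incubation: 2 h at 37 °C / Detection: p-Nitrophenol epi absorbance / Evaluation: % inhibition relative to enzyme-containing and enzyme-free wells / Repeats: singlicate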
* hit, by the source's call; . = no result given; ! = not confirmed by another sample.

SMILES	PAFAH1B3 FP inh	PAFAH2 FP inh	PAFAH1B2 FP inh	Apaf1 inhib	TDP2 inh
CCN(C(=O)CSc1nnc(-c2ccc3c(c2)OCO3)o1)C1CCS(=O)(=O)C1 (stereo not drawn)	7.0	-1.3	31.9*	-6.9	9.5
CCOc1ccc(-c2nnc(-c3ccccc3)o2)cc1	-4.8	-3.9	-3.6	17.4	-2.1
C=CC(=O)NC1CCCCN(C(C)C)C1=O (stereo not drawn)	.	.	.	.	-2.4
O=S(=O)(Cc1ccccc1)N1CCn2c(nc3ccccc32)C1	6.8	5.7	2.3	2.0	-1.2
Cc1cc(C)n2nc(C(=O)OCC(=O)c3ccccc3Cl)nc2n1	1.0	-1.5	-1.0	-13.7	2.6
COc1cccc(CNC(=S)OC2CCC23CCC(c2ccccc2)CC3)c1 (stereo not drawn)	.	.	.	.	5.0
Cc1cc(C)c(Nc2cc(S(=O)(=O)O)c(N)c3c2C(=O)c2ccccc2C3=O)c(C)c1	46.3*	83.4*	62.7*	.	-6.3
COc1ccc(S[C@]2(C(=O)NCC(C)C)CC(=O)N[C@@H]2c2ccc(OC)cc2)cc1	.	.	.	.	4.4
COc1ccc([C@@H]2CC=C(C(=O)O)[C@H](c3ccc(F)cc3)N2S(=O)(=O)c2ccccc2C)cc1	1.1	0.5	24.8*	7.8	-16.8
N#Cc1c(-c2ccccc2)nc(SCC(=O)N(c2ccccc2)c2ccccc2)[nH]c1=O	8.3	-3.8	38.9*	.	2.0
COc1ccc(CNCc2cccc(Oc3ccccc3)c2)cc1	12.9	0.7	2.1	-3.9	1.2
O=S(=O)(c1ccc(Br)cc1)N1CCn2c(nc3ccccc32)C1	8.4	7.7	28.8*	-0.3	-3.7
CC(=O)N(CN1C(=O)c2ccccc2C1=O)c1cccc(C)c1	2.0	-7.0	3.1	0.3	3.0
O=C(O)CCc1ccc(-c2ccc(Br)cc2)n1-c1ccc(O)cc1	0.1	1.0	33.4*	-0.1	-14.3
C/C(N)=C(/C#N)C(=O)COC(=O)CCSc1ccccc1	2.5	12.5	26.5*!	4.8	-1.2
CC(=O)OCc1c(C(F)(F)F)nn(C)c1SCc1ccc(Cl)cc1	3.5	1.7	29.5*	18.8	-0.1
Nc1ccc(O)c2c1C(=O)c1ccccc1C2=O	44.1*	82.4*	55.2*	-4.1	2.7
O=[N+]([O-])c1ccc2c(c1)C(N1CCOCC1)/C(=C/COc1ccc(Cl)cc1Cl)O2 (stereo not drawn)	0.2	9.0	24.4*	10.7	2.9
O=C(N1CCOCC1)N1CCN(S(=O)(=O)c2ccc(Cl)cc2)C1	4.4	-1.8	25.6*	1.2	-9.8
COC(=O)C1CCN(C(=O)CCn2nnc(-c3cccs3)n2)CC1	.	.	.	.	-5.2
COc1cc(NC(C)=O)c2ncccc2c1NC(C)=O	7.5	6.8	1.3	-1.7	-8.6
CCCOc1ccc(C(=O)N/N=C/c2c[nH]c3ccc(Br)cc23)cc1	9.2	-0.5	7.4	24.7	-13.3
Cc1ccc(C(=O)N/C(=C\c2ccc(-c3ccccc3[N+](=O)[O-])o2)C(=O)NCCCN2CCOCC2)cc1	6.3	12.0	3.5	65.2*	10.3
COC(=O)[C@H]1C[C@@]2(n3ccc4ccccc43)c3ccccc3N(S(=O)(=O)c3ccccc3)[C@H]2N1	.	.	.	.	8.8
O=S1(=O)c2ccc(Br)cc2OCCC2CCCCN21 (stereo not drawn)	.	.	.	.	8.4
SMILES	PAFAH1B3 FP inh	PAFAH2 FP inh	PAFAH1B2 FP inh	Apaf1 inhib	TDP2 inh
O=C(CCn1nnc2ccccc21)Nc1nnc(Cc2ccccc2)s1	8.3	14.2	27.0*	-0.4	-9.4
COC(=O)[C@]12C[C@H](CC(=O)NCc3ccc(C)o3)C(=O)N(CCc3ccc(OC)c(OC)c3)C1=C[C@H](C1CCCC1)O[C@@H]2C	.	.	.	.	-1.1
COc1ccccc1/C=C/C(=O)OCC(=O)Nc1c(C)nn(-c2ccccc2)c1C	0.4	68.1*	5.1	4.4	-3.1
COc1ccccc1NS(=O)(=O)c1cccc(-n2c(O)c(C=Nc3ccccc3C(=O)O)c3ccccc3c2=O)c1	6.4	83.0*	7.2	22.8	-7.2
CC1CCc2cc(F)ccc2N1S(=O)(=O)c1ccc(Cl)nc1 (stereo not drawn)	6.5	-4.4	29.0*	19.2	-4.5
COc1cc(/C=C/C(=O)OCC(=O)NC2CCCCCCC2)ccc1O	-8.3	75.6*	4.9	0.8	-4.7
CN1/C(=C\C(=O)c2ccco2)C(C)(C)c2ccccc21	-48.1	-76.4	-47.3	1.9	-10.7
O=C(C1CC(Cl)CN1S(=O)(=O)c1ccc(Cl)cc1)N1CCOCC1 (stereo not drawn)	-2.6	12.0	6.6	-6.9	-2.7
S=c1[nH]nc(-c2cc(-c3ccccc3)n[nH]2)n1N=Cc1c[nH]c2ccccc12	.	.	.	.	4.6
COc1ccc(C[C@H]2CN3C(=NC[C@@H]3Cc3ccccc3)N2C[C@H](C)NC(=O)CCC2CCCCC2)cc1	.	.	.	51.6*	.
c1nc(NCC2CCCCO2)c2cc(-c3ccc4c(c3)OCO4)ccc2n1 (stereo not drawn)	.	.	.	.	8.4
C=CCN1[C@H](CC(C)C)COc2cc(N3CCCC3)ccc2S1(=O)=O	.	.	.	.	-2.2
N/C(=N\OC(=O)CCc1ccccc1)c1ccc(Br)cc1	4.3	-1.5	71.0*	-11.6	-7.0
COc1ccc(Cn2cc(CN3[C@H](C)COc4cc(Br)ccc4S3(=O)=O)nn2)cc1	.	.	.	.	-0.4
O=C(O)c1ccc(Cl)c(S(=O)(=O)N(Cc2ccccc2)c2ccc(F)cc2)c1	-5.7	2.0	33.0*	11.8	18.1
COC(=O)c1cc(S(=O)(=O)NCCc2ccc(Cl)cc2)c[nH]1	2.3	3.1	26.5*	11.5	6.0
CCCCCCCCn1c(=O)c(C(=O)OCC)c(O)c2ccccc21	9.1	2.0	24.3*	5.4	9.2
C=CCNC1=C(Cl)C(=O)c2ccccc2C1=O	13.3	8.9	0.3	39.7	9.0
CN(C)S(=O)(=O)c1ccc2nc(COCc3nc4ccc(S(=O)(=O)N(C)C)cc4[nH]3)[nH]c2c1	.	.	.	.	-3.7
O=C(Nc1ccc(S(=O)(=O)N2CCCCCC2)cc1)c1[nH]ncc1[N+](=O)[O-]	3.6	3.8	6.9	3.2	1.3
CNc1ccc2c3c(cccc13)C(=O)N(C)C2=O	67.6*	70.6*	57.9*	4.8	-6.6
Cc1ccc(-n2nc(C)c3c2OC(N)=C(C#N)C3c2ccco2)cc1 (stereo not drawn)	0.6	7.6	-0.6	7.7	6.9
Cc1ccc(SCc2cn3c(C)csc3n2)cc1	0.5	-1.9	52.9*	-4.9	5.6
CC(=O)c1ccc2c(c1)N(CCCN1CCC(CCO)CC1)c1ccccc1S2	-0.7	-4.8	2.7	13.8	0.9

Bioassay records as filed in PubChem.
